Here are results for 15 molecules from ChEMBL document CHEMBL1125834, “Synthesis and antirhinovirus activity of 8-substituted analogues of 6-(dimethylamino)-9-(4-methylbenzyl)-2-(trifluoromethyl)-9H-purine” (J Med Chem, 1991).

The subject of one assay is rhinovirus A1B. In words: Compound at 40 uM was tested for its percentage inhibitory concentration against rhinovirus 1B through plaque-inhibition assay at 50 ug/disk using monolayers of M-HeLa cells. It is filed as functional, rhinovirus type 1b.
Conditions: not given
Usually Inhibition stands for the share of the control response that was lost under treatment. With `Cc1ccc(Cn2c(NCc3ccccc3)nc3c(N(C)C)nc(C(F)(F)F)nc32)cc1`, the Inhibition came to 20%.

Molecule `Cc1ccc(Cn2c(S(C)(=O)=O)nc3c(N(C)C)nc(C(F)(F)F)nc32)cc1` returned an Inhibition of 37%.

On to `CC(=O)Nc1nc2c(N(C)C)nc(C(F)(F)F)nc2n1Cc1ccc(C)cc1`, for which the Inhibition worked out at 22%.

`Cc1ccc(Cn2c([S+](C)[O-])nc3c(N(C)C)nc(C(F)(F)F)nc32)cc1` (stereo not given) came in with an Inhibition of 27%.

In turn, `Cc1ccc(Cn2c(O)nc3c(N(C)C)nc(C(F)(F)F)nc32)cc1` had an Inhibition of 25%.

A further assay has as its system rhinovirus A1B. The assay can be described thus: (§1) Compound was tested for its inhibitory concentration against rhinovirus 1B through plaque-inhibition assay at 50 ug/disk using monolayers of M-HeLa cells. Conditions: Rhinovirus A. It is filed as functional, rhinovirus type 1b. The procedure, abridged:
(§2)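 The 50% inhibitory concentration against rhinovirus serotype 1B was measured in M-HeLa cells, with plaque-reduction run as described previously. 4',6-Dichloroflavan was run alongside as the reference.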
The inhibition is the change of the read-out against control, counted positive when it falls. The molecule `CSc1nc2c(N(C)C)nc(C(F)(F)F)nc2n1Cc1ccc(C)cc1` came in with an inhibition at 50 µg/disc of 15%.

A further assay relates to rhinovirus A1B. In words: Compound was tested for its percentage inhibitory concentration through plaque-inhibition assay at 50 microg per disk using monolayers of M-HeLa cells. It counts as functional, rhinovirus type 1b. The following applies: Rhinovirus A.
The molecule `Cc1ccc(Cn2c(SCc3ccccc3)nc3c(N(C)C)nc(C(F)(F)F)nc32)cc1` registered an inhibition at 50 µg/disc of 25%.

In the next assay the test system is rhinovirus A1B. The assay is described as §1. It is filed as functional, organism-based, rhinovirus type 1b. The following applies: Rhinovirus A. The procedure, abridged:
as §2
For orientation: IC50 means the concentration needed to halve the response being measured. For `Cc1ccc(Cn2cnc3c(N(C)C)nc(C(F)(F)F)nc32)cc1`, half-maximal inhibition (IC50) required 30 nM.

The molecule `Cc1ccc(Cn2c(=O)n(C)c3c(N(C)C)nc(C(F)(F)F)nc32)cc1` showed an IC50 of 15000 nM.

`Cc1ccc(Cn2c(Br)nc3c(N(C)C)nc(C(F)(F)F)nc32)cc1` displayed an IC50 of 1400 nM.

In the case of `Cc1ccc(Cn2c(S)nc3c(N(C)C)nc(C(F)(F)F)nc32)cc1`, the IC50 amounted to 20000 nM. Against the preceding molecule, the IC50 is about 14-fold higher.

`Cc1ccc(Cn2c(NCCO)nc3c(N(C)C)nc(C(F)(F)F)nc32)cc1` gave an IC50 of 8600 nM.

`Cc1ccc(Cn2c(N)nc3c(N(C)C)nc(C(F)(F)F)nc32)cc1` gave a half-inhibitory concentration (IC50) of 360 nM.

As for `CNc1nc2c(N(C)C)nc(C(F)(F)F)nc2n1Cc1ccc(C)cc1`, the IC50 was 2900 nM.

A further assay concerns rhinovirus A1B. The assay can be described thus: Compound at 8 uM was tested for its percentage inhibitory concentration against rhinovirus 1B through plaque-inhibition assay at 50 ug/disk using monolayers of M-HeLa cells. It is filed as functional, rhinovirus type 1b.
Conditions: not given
As for `Cc1ccc(Cn2c(N(C)C)nc3c(N(C)C)nc(C(F)(F)F)nc32)cc1`, the Inhibition was determined as 40%.
